# In ChEMBL document CHEMBL1165913, “Repairing faulty genes by aminoglycosides: development of new derivatives of geneticin (G418) with enhanced suppression of diseases-causing nonsense mutations” (Bioorg Med Chem, 2010):
# Activity calls are given as the source filed them. The rule behind the calls is not given here.
# Assays:
# Ribosome [1] = assay: Induction of ribosome to readthrough in-frame renilla/firefly TGA codon transfected in rabbit reticulocyte at 5 to 20 uM after 16 hrs dual-luciferase reporter gene assay; format: subcellular; conditions: Oryctolagus cuniculus
# Ribosome [2] = assay: Induction of ribosome to readthrough in-frame renilla/firefly TGA codon transfected in rabbit reticulocyte at 200 to 600 uM after 16 hrs dual-luciferase reporter gene assay; format: subcellular; conditions: Oryctolagus cuniculus
# Ribosome [3] = assay: Induction of ribosome to readthrough in-frame UGA codon of renilla/firefly CFTR W1282X nonsense mutant gene transfected in rabbit reticulocyte assessed as reduction in overall translation at 5 to 20 uM […] dual-luciferase reporter gene assay; format: subcellular; conditions: Oryctolagus cuniculus
# Ribosome [4] = assay: Induction of ribosome to readthrough in-frame UGA codon of renilla/firefly PCDH15 R3X nonsense mutant gene transfected in rabbit reticulocyte assessed as reduction in overall translation at 5 to 20 uM […] dual-luciferase reporter gene assay; format: subcellular; conditions: Oryctolagus cuniculus
# Bacillus subtilis = assay: Antibacterial activity against Bacillus subtilis ATCC 6633 by double-microdilution method; format: functional
# Outline: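 MIC determined by double-microdilution per NCCLS against Gram-positive B. subtilis ATCC-6633, starting at 384 µg/mL of compound. Run in triplicate (footnote says duplicates); analogous results in three separate experiments.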
# [5] = Inhibition of ribosomal activity in Spodoptera frugiperda Sf21 cells assessed as inhibition of translation after 60 mins by fluorescence assay; format: subcellular, Ribosome
# [6] = Ratio of paromomycin to compound antitranslational activity against prokaryotic ribosome-mediated translation; format: subcellular
# Ribosome [7] = assay: Induction of ribosome to readthrough in-frame UGA codon associated with renilla/firefly dystrophin R3381X nonsense mutant gene transfected in rabbit reticulocyte assessed as reduction in overall translation at 5 to 20 uM […] dual-luciferase reporter gene assay; format: subcellular; conditions: Oryctolagus cuniculus
# Bacterial 70S ribosome = assay: Inhibition of ribosomal activity in Escherichia coli strain B assessed as inhibition of translation after 60 mins by coupled transcription/translation assay; format: subcellular
# Outline: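 E. coli S30 extract for circular DNA, with pBESTluc plasmid as template. Reactions containing varying aminoglycoside concentrations incubated at 37 °C for 60 min, chilled on ice 5 min, then diluted in tris-phosphate buffer (25 mM, pH 7.8) with DTT, chelator, glycerol, Triton X-100 and BSA. Luciferase luminescence read immediately after reagent addition. IC50 fitted from at least two independent experiments.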
# Ribosome [8] = assay: Induction of ribosome to readthrough in-frame UAG codon of renilla/firefly IDUA Q70X nonsense mutant gene transfected in rabbit reticulocyte assessed as reduction in overall translation at 5 to 20 uM […] dual-luciferase reporter gene assay; format: subcellular; conditions: Oryctolagus cuniculus
# [9] = Ratio of gentamicin to compound antitranslational activity against prokaryotic ribosome-mediated translation; format: subcellular
# [10] = (§1) Cytotoxicity against HEK293 cells after 48 hrs by XTT assay; format: cell-based; conditions: human, HEK293 cells; read-out: LC50
# Outline: (§2)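 HEK-293 cells seeded overnight at 5000 cells/well in DMEM with 10% FBS, 1% pen/strep and 1% glutamine. Medium then replaced with antibiotic-free medium, aminoglycoside added at a range of concentrations, and cells incubated 48 h. Read-out by O.D. on a plate reader. Viability is the ratio of living cells treated vs untreated. LC50 fitted from concentration–response curves of at least two independent experiments. Concentrations are given as free amine.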
# Escherichia coli = assay: Antibacterial activity against Escherichia coli R477-100 by double-microdilution method; format: functional
# Outline: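 MIC by two-fold broth microdilution following NCCLS guidance; tested compound started at 384 µg/mL. Each run done in triplicate, with consistent results across three separate experiments.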
# Ribosome [11] = assay: Induction of ribosome to readthrough in-frame UGA codon of renilla/firefly PCDH15 R245X nonsense mutant gene transfected in rabbit reticulocyte assessed as reduction in overall translation at 5 to 20 uM […] dual-luciferase reporter gene assay; format: subcellular; conditions: Oryctolagus cuniculus
# Ribosome [12] = assay: Induction of ribosome to readthrough in-frame UGA codon of renilla/firefly CFTR G542X nonsense mutant gene transfected in rabbit reticulocyte assessed as reduction in overall translation at 5 to 20 uM […] dual-luciferase reporter gene assay; format: subcellular; conditions: Oryctolagus cuniculus
# Ribosome [13] = assay: Induction of ribosome to readthrough in-frame UGA codon of renilla/firefly CFTR W1282X nonsense mutant gene transfected in HEK293 cells assessed as reduction in overall translation at 1 to 2 mM after 6 hrs dual-luciferase reporter gene assay; format: subcellular; conditions: Homo sapiens
# [14] = Ratio of compound LC50 to geneticin LC50 for HEK293 cells; format: ADME, cell-based; conditions: human
# Outline: (§3)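 HEK-293 cells seeded 5000/well overnight in DMEM with 10% FBS, 1% pen/strep, 1% glutamine; medium replaced without antibiotics, aminoglycosides added at varying concentrations for 48 h; OD read on plate reader. Viability as living cells treated versus untreated; LC50 from concentration–response fits of at least two independent experiments; ratios relative to reference drug LC50.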
# Ribosome [15] = assay: Induction of ribosome to readthrough in-frame UAG codon of renilla/firefly IDUA Q70X nonsense mutant gene transfected in HEK293 cells assessed as reduction in overall translation at 1 to 2 mM after 6 hrs dual-luciferase reporter gene assay; format: subcellular; conditions: Homo sapiens
# HEK293 [16] = assay: Ratio of geneticin to compound activity for induction of ribosome to readthrough in-frame UGA codon of renilla/firefly CFTR W1282X nonsense mutant gene transfected in HEK293 cells at 0.1 to 0.7 mM after 6 hrs dual-luciferase reporter gene assay; format: subcellular; conditions: Homo sapiens
# HEK293 [17] = assay: Ratio of compound LC50 to gentamicin LC50 for HEK293 cells; format: ADME, cell-based; conditions: human; outline: as §3
# Ribosome [18] = assay: Induction of ribosome to readthrough in-frame UGA codon of renilla/firefly PCDH15 R3X nonsense mutant gene transfected in HEK293 cells assessed as reduction in overall translation at 1 to 2 mM after 6 hrs dual-luciferase reporter gene assay; format: subcellular; conditions: Homo sapiens
# [19] = Cytotoxicity against HDF after 72 hrs by XTT assay; format: cell-based; conditions: human
# Outline: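 Primary human dermal fibroblasts isolated from adult skin. Handled as in the HEK-293 protocol (overnight seeding, antibiotic-free medium, range of aminoglycoside concentrations), but exposed for 72 h. Viability is the ratio of treated to untreated living cells by O.D. LC50 fitted from concentration–response curves of at least two independent experiments.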
# HEK293 [20] = assay: as §1; format: cell-based; conditions: human, hek293, 48 h; read-out: LC50 (the source's name); outline: as §2
Compound,Activity (Ribosome [1]),inhibition (Ribosome [3]),inhibition (Ribosome [4]),MIC (Bacillus subtilis),IC50 [5],inhibition (Ribosome [7]),IC50 (Bacterial 70S ribosome),inhibition (Ribosome [8]),CC50 at 48 h [10],MIC (Escherichia coli),inhibition (Ribosome [11]),inhibition (Ribosome [12]),further results
NCC[C@H](O)C(=O)N[C@@H]1C[C@H](N)[C@@H](O[C@H]2O[C@H](CO)[C@@H](O)[C@H](O)[C@H]2N)[C@H](O)[C@H]1O,Active,–,–,–,–,–,–,–,–,–,–,–,Activity (Ribosome [2]): Active
C[C@H](O)[C@H]1O[C@H](O[C@H]2[C@H](O)[C@@H](O)[C@H](N)C[C@@H]2N)[C@H](N)[C@@H](O)[C@@H]1O,Active,–,–,–,–,–,–,–,–,–,–,–,Activity (Ribosome [2]): Active
NC[C@H]1O[C@@H](O[C@@H]2[C@@H](O)[C@H](N)C[C@H](N)[C@H]2O[C@H]2O[C@H](CO)[C@@H](O)[C@H](O)[C@H]2N)[C@H](O)[C@@H]1O,–,10%,10%,100 µM,31 µM,10%,0.46 µM,10%,21400 µM,790 µM,10%,10%,Ratio [6]: 10; Ratio [9]: 10
C[C@H](O)[C@H]1O[C@H](O[C@H]2[C@H](O[C@@H]3O[C@H](CN)[C@@H](O)[C@H]3O)[C@@H](O)[C@H](NC(=O)[C@@H](O)CCN)C[C@@H]2N)[C@H](N)[C@@H](O)[C@@H]1O,–,50%,50%,70 µM,2.8 µM,50%,0.98 µM,50%,7000 µM,556 µM,50%,50%,inhibition (Ribosome [13]): Active; selectivity ratio [14]: 5; inhibition (Ribosome [15]): Active; Ratio (HEK293 [16]): 2; Ratio (HEK293 [17]): 2.8; inhibition (Ribosome [18]): Active
CN[C@@H]1[C@@H](O)[C@@H](O[C@@H]2[C@@H](O)[C@H](O[C@H]3O[C@H]([C@@H](C)O)[C@@H](O)[C@H](O)[C@H]3N)[C@@H](N)C[C@H]2N)OC[C@]1(C)O [GENETICIN],–,–,–,< 1.25 µM,–,–,0.0089 µM,–,1300 µM,9 µM,–,–,"CC50 at 72 h ([19]; HDF cells, read-out: LC50): 2000 µM"
GENTAMICIN [listing 1 of 2 here],–,–,–,–,62 µM,–,0.028 µM,–,–,–,–,–,"CC50 ([19]; hdf, 72 h, read-out: LC50 (the source's name)): 3800 µM; CC50 (HEK293 [20]): 2500 µM"
NCC[C@H](O)C(=O)N[C@@H]1C[C@H](N)[C@@H](O[C@H]2O[C@H](CO)[C@@H](O)[C@H](O)[C@H]2N)[C@H](O[C@@H]2O[C@H](CN)[C@@H](O)[C@H]2O)[C@H]1O,–,10%,10%,70 µM,24 µM,10%,0.16 µM,10%,6100 µM,588 µM,10%,10%,inhibition (Ribosome [13]): Active; Ratio [6]: 10; inhibition (Ribosome [15]): Active; Ratio [9]: 10; inhibition (Ribosome [18]): Active
N[C@H]1[C@@H](O[C@H]2[C@H](O)[C@@H](O)[C@H](N)C[C@@H]2N)O[C@H](CO)[C@@H](O)[C@@H]1O,Active,–,–,–,–,–,–,–,–,–,–,–,Activity (Ribosome [2]): Active
C[C@H](O)[C@H]1O[C@H](O[C@H]2[C@H](O[C@@H]3O[C@H](CN)[C@@H](O)[C@H]3O)[C@@H](O)[C@H](N)C[C@@H]2N)[C@H](N)[C@@H](O)[C@@H]1O,–,10%,10%,42 µM,–,10%,1.13 µM,10%,25800 µM,–,10%,10%,–
C[C@H](O)[C@H]1O[C@H](O[C@H]2[C@H](O)[C@@H](O)[C@H](NC(=O)[C@@H](O)CCN)C[C@@H]2N)[C@H](N)[C@@H](O)[C@@H]1O,Active,–,–,–,–,–,–,–,–,–,–,–,–
GENTAMICIN [listing 2 of 2 here],–,–,–,< 0.75 µM,–,–,–,–,–,6 µM,–,–,–
